Laboratory results taken from article PMC10586521 (Journal of medicinal chemistry, 2023).

Tests used:
Format in all cases: cell-based
[1] = system: HCT116 colorectal carcinoma cells; test: MTS cell viability / cell growth inhibition assay in HCT116 cells; settings: for GI50: Homo sapiens, HCT-116, 72 h; for fold loss in cell growth inhibitory activity (GI50) compared to 1 / fold less effective (GI50) compared to 17S-FD-895: HCT116 cells, 72 h; for fold loss in cell growth inhibitory activity (GI50) compared to 1: relative to FD-895 (1); for fold less effective (GI50) compared to 17S-FD-895: comparator printed as 17S-FD-895 (1a); for fold loss in activity: comparator not stated, side chain terminus modification
HCT116 tumor cells = test: qRT-PCR splice modulation, overall profile over the gene panel in HCT116 cells; settings: HCT116, 24 h, 100, 250 and 500 nM
SF2 = test: qRT-PCR, SF2 RNA expression in HCT116 cells; settings: for down regulation of SF2 expression: HCT116, 4 h, ~20 times GI50; for SF2 expression: HCT116, 24 h, 100-500 nM
PLK-1 = test: qRT-PCR splice modulation, PLK-1 exon skipping/expression in HCT116 cells; settings: for PLK-1 expression/splicing: HCT116, 24 h, 100-500 nM; for effect on exon 3 inclusion in PLK-1: HCT116, 4 h, ~20 times GI50
How it was run: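 HCT116 (ATCC, mycoplasma-tested, ≤5 passages) in supplemented McCoy's 5a with 0.5% DMSO, exposed 4 h or 24 h (100, 250, 500 nM); untreated control. Total RNA isolated, 1 μg DNase I-treated, cDNA made; qPCR on 5 ng cDNA with primers for intron retention/exon skipping. Cycling: 95 °C 10 min; 40× (95 °C 30 s, 55 °C 60 s, 72 °C 60 s). 2−ΔΔCT vs GAPDH, untreated set to 1.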

DNAJB1 = test: qRT-PCR splice modulation, DNAJB1 intron retention in HCT116 cells; settings: for DNAJB1 intron 2 retention: HCT116, 4 h, ~20 times GI50, relative to 1; for DNAJB1 intron retention: HCT116, 24 h, 100-500 nM, compared to 1
SF3A1 = test: qRT-PCR splice modulation, SF3A1 intron retention in HCT116 cells; settings: for SF3A1 intron 6 retention: HCT116, 4 h, ~20 times GI50, relative to 1; for SF3A1 intron retention: HCT116, 24 h, 100-500 nM, compared to 1
SF3B2 = test: qRT-PCR splice modulation, SF3B2 intron retention in HCT116 cells
SF3A3 = test: qRT-PCR splice modulation, SF3A3 intron retention in HCT116 cells; settings: HCT116, 24 h, 100-500 nM, compared to 1
How it was run: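 HCT116 cells (ATCC, mycoplasma-tested, ≤5 passages), supplemented McCoy's 5a with 0.5% DMSO, treated 24 h at 100, 250 or 500 nM; untreated cells as control. Total RNA extracted, 1 μg DNase I-treated, converted to cDNA; qPCR on 5 ng cDNA using intron-retention primers, 95 °C 10 min then 40 cycles 95/55/72 °C. Levels by 2−ΔΔCT relative to GAPDH, untreated = 1.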

AURKA = test: qRT-PCR splice modulation, AURKA exon skipping/expression in HCT116 cells; settings: HCT116, 24 h, 100-500 nM
[2] = HCT116, 4 h, ~20 times GI50, compared to 1
[3] = HCT116, 24 h, 100-500 nM, compared to 1

`CC[C@H](OC)[C@@H](C)[C@H]1O[C@@H]1[C@H](O)[C@H](C)/C=C/C=C(\C)[C@H]1OC(=O)C[C@H](O)CC[C@@](C)(O)[C@@H](OC(C)=O)/C=C/[C@@H]1C` [Compound 1, FD-895] was tested, and the GI50 [1] was < 10 nM, the “overall splicing activity over the genes tested” value (HCT116 tumor cells) was “altered the splicing of nearly all genes tested” and the “down regulation of SF2 expression” value (SF2) was “highest efficacy”. For the same compound, the SF2 expression (SF2) was “weak efficacy” and the PLK-1 expression/splicing (PLK-1) was “weak efficacy”.

In the case of `CC[C@H](OC)[C@@H](C)[C@H]1O[C@@H]1[C@H](O)[C@H](C)/C=C/C=C(\C)[C@H]1OC(=O)C[C@@H](O)CC[C@@](C)(O)[C@@H](OC(C)=O)/C=C/[C@@H]1C` [Compound 1a, 3S-FD-895], the GI50 [1] is reported as < 10 nM, the “DNAJB1 intron 2 retention” value (DNAJB1) is reported as “highest level of intron retention” and the “effect on exon 3 inclusion in PLK-1” value (PLK-1) is reported as “most potent effect”. For the same compound, the “SF3A1 intron 6 retention” value (SF3A1) was “more effective than 1” and the SF3B2 intron retention (SF3B2; [2]) was “improved efficacy”.

`CC[C@H](OC)[C@@H](C)[C@H]1O[C@@H]1[C@H](O)[C@H](C)/C=C/C=C(\C)[C@H]1OC(=O)C[C@H](O)CC[C@@](C)(O)[C@H](OC(C)=O)/C=C/[C@@H]1C` [Compound 1b, 7R-FD-895] was tested, and the “fold loss in cell growth inhibitory activity (GI50) compared to 1” value [1] was 300 fold, the “overall splicing activity over the genes tested” value (HCT116 tumor cells) was “loss of splicing activity” and the “effect on exon 3 inclusion in PLK-1” value (PLK-1) was “most potent effect”.

With `CC[C@H](OC)[C@@H](C)[C@H]1O[C@@H]1[C@H](O)[C@H](C)/C=C/C=C(\C)[C@@H]1OC(=O)C[C@H](O)CC[C@@](C)(O)[C@@H](OC(C)=O)/C=C/[C@H]1C` [Compound 1c, 10R,11R-FD-895] the “fold loss in cell growth inhibitory activity (GI50) compared to 1” value [1] was 21,700 fold.

`CC[C@H](OC)[C@@H](C)[C@H]1O[C@@H]1[C@@H](O)[C@H](C)/C=C/C=C(\C)[C@H]1OC(=O)C[C@H](O)CC[C@@](C)(O)[C@@H](OC(C)=O)/C=C/[C@@H]1C` [Compound 1d, 17S-FD-895] was tested, and the GI50 [1] was < 10 nM, the SF2 expression (SF2) was “decreased effect” and the DNAJB1 intron retention (DNAJB1) was “decreased level of intron retention”. The PLK-1 expression/splicing (PLK-1) was “decreased effect”, the SF3A1 intron retention (SF3A1) was “dose dependent-increase intron retention” and the SF3B2 intron retention (SF3B2; [3]) was “dose dependent-increase intron retention”.

In the case of `CC[C@H](OC)[C@@H](C)[C@H]1O[C@@H]1[C@H](OC)[C@H](C)/C=C/C=C(\C)[C@H]1OC(=O)C[C@H](O)CC[C@@](C)(O)[C@@H](OC(C)=O)/C=C/[C@@H]1C` [Compound 1e, 17-methoxy-FD-895], the “overall splicing activity over the genes tested” value (HCT116 tumor cells) is reported as “comparable or slightly reduced splice modulatory activity”, the “DNAJB1 intron 2 retention” value (DNAJB1) is reported as “highest level of intron retention” and the “SF3A1 intron 6 retention” value (SF3A1) is reported as “more effective than 1”. The SF3B2 intron retention (SF3B2; [2]) was “improved efficacy”.

In the case of `CC[C@H](OC)[C@@H](C)[C@H]1O[C@@H]1[C@@H](OC)[C@H](C)/C=C/C=C(\C)[C@H]1OC(=O)C[C@H](O)CC[C@@](C)(O)[C@@H](OC(C)=O)/C=C/[C@@H]1C` [Compound 1f, 17-methoxy-17S-FD-895], the “fold loss in cell growth inhibitory activity (GI50) compared to 1” value [1] is reported as 21 fold and the “SF3A1 intron 6 retention” value (SF3A1) is reported as “more effective than 1”.

In the case of `CC[C@H](OC)[C@@H](C)[C@H]1O[C@@H]1[C@@H](O)[C@H](C)/C=C/C=C(\C)[C@H]1OC(=O)C[C@@H](O)CC[C@@](C)(O)[C@@H](OC(C)=O)/C=C/[C@@H]1C` [Compound 1g, 3S,17S-FD-895], the “fold less effective (GI50) compared to 17S-FD-895” value [1] is reported as 52 fold, the “fold loss in cell growth inhibitory activity (GI50) compared to 1” value [1] is reported as 75 fold and the “down regulation of SF2 expression” value (SF2) is reported as “highest efficacy”. The SF2 expression (SF2) was “reduced ability to inhibit SF2 expression”, the “DNAJB1 intron 2 retention” value (DNAJB1) was “highest level of intron retention” and the DNAJB1 intron retention (DNAJB1) was “expected loss in intron retention”. For the same compound, the PLK-1 expression/splicing (PLK-1) was “reduced PLK-1 expression”, the SF3A3 intron retention (SF3A3) was “comparable intron retention” and the SF3A1 intron retention (SF3A1) was “expected loss in intron retention”. The SF3B2 intron retention (SF3B2; [2]) was “improved efficacy” and the SF3B2 intron retention (SF3B2; [3]) was “expected loss in intron retention”.

For `CC[C@H](OC)[C@@H](C)[C@H]1O[C@@H]1[C@@H](O)[C@H](C)/C=C/C=C(\C)[C@H]1OC(=O)C[C@H](O)CC[C@@](C)(O)[C@H](OC(C)=O)/C=C/[C@@H]1C` [Compound 1h, 7R,17S-FD-895], the “fold less effective (GI50) compared to 17S-FD-895” value [1] was 318 fold.

In the case of `CC[C@H](OC)[C@@H](C)[C@@H]1O[C@H]1[C@@H](O)[C@H](C)/C=C/C=C(\C)[C@H]1OC(=O)C[C@H](O)CC[C@@](C)(O)[C@@H](OC(C)=O)/C=C/[C@@H]1C` [Compound 1i, 17S,18S,19S-FD-895], the “fold loss in activity” value [1] is reported as 100 fold, the “overall splicing activity over the genes tested” value (HCT116 tumor cells) is reported as “drastic reduction in splicing activity” and the PLK-1 expression/splicing (PLK-1) is reported as “increased the RNA expression”. For the same compound, the “SF3A1 intron 6 retention” value (SF3A1) was “more effective than 1”.

For `CC[C@@H](OC)[C@H](C)[C@H]1O[C@@H]1[C@@H](O)[C@H](C)/C=C/C=C(\C)[C@H]1OC(=O)C[C@H](O)CC[C@@](C)(O)[C@@H](OC(C)=O)/C=C/[C@@H]1C` [Compound 1j, 17S,20S,21R-FD-895], the “fold loss in activity” value [1] was 100 fold, the “overall splicing activity over the genes tested” value (HCT116 tumor cells) was “splicing profile comparable to 1i” and the AURKA expression (AURKA) was “reducing the expression of AURKA at 500 nM”. For the same compound, the “SF3A1 intron 6 retention” value (SF3A1) was “more effective than 1”.
